Experimental findings from ChEMBL document CHEMBL4270537, “Design and biological evaluation of novel triaryl pyrazoline derivatives with dioxane moiety for selective BRAFV600E inhibition” (Eur J Med Chem, 2018) are described below.

The source made the active and inactive calls. The calls are words filed in the database; no cut-off is given here.

Series [1] addresses Serine/threonine-protein kinase B-raf (Mus musculus, UniProt P28028, V600E). The series can be described thus: Inhibition of mouse full length GST-tagged BRAF V600E mutant using recombinant human full length N-terminal His-tagged MEK1 as substrate preincubated for 1 hr followed by substrate addition measured after 25 mins.
In series [2] the target is Serine/threonine-protein kinase B-raf (Homo sapiens, UniProt P15056). The series can be described thus: Inhibition of recombinant human full length GST-tagged wild type BRAF expressed in baculovirus expression system using recombinant human full length N-terminal His-tagged MEK1 as substrate preincubated for 1 hr followed by substrate addition measured after 25 mins.
Chain of Serine/threonine-protein kinase B-raf (Homo sapiens, UniProt P15056) (P15056 whole entry): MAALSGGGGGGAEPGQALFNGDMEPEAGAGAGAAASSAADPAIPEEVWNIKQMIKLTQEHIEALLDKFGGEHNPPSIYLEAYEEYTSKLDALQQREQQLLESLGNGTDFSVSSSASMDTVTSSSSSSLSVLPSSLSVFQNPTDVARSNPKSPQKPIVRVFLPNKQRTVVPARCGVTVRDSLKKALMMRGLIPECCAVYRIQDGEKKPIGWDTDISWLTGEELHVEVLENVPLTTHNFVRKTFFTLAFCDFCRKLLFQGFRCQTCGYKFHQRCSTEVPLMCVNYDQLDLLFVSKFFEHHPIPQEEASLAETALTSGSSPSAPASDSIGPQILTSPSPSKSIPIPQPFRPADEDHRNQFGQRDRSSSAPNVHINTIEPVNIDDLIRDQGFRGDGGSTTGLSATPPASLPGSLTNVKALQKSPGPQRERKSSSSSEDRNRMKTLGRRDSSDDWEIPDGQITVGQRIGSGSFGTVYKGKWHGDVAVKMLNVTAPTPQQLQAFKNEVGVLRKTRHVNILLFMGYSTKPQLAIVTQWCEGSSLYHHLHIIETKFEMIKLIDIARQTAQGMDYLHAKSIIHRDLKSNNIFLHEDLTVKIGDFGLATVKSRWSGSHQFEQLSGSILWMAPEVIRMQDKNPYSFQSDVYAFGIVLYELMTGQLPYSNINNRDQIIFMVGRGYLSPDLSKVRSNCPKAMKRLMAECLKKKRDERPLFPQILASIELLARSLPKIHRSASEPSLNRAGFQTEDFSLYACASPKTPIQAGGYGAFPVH
In series [3] the test system is A-375. The series can be described thus: Antiproliferative activity against human A375 cells after 48 hrs by MTT assay. The format is functional. The conditions noted are these: A-375, 48 h. The procedure, abridged: (§1)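 MTT reduction assay. Cell lines grown to log phase in DMEM with 10% FBS (A375 in DMEM with sodium pyruvate added), seeded at 10⁴ cells/well in 96-well plates. Three replicate wells per concentration, each assay run three times, GI50 averaged.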
Background: Tetrazolium assays rely on reduction of a dye to a coloured formazan, in cell work by metabolically active cells.

The subject of a further series is WM 266-4. Put plainly: Antiproliferative activity against human WM266.4 cells after 48 hrs by MTT assay. Type of series: functional. The conditions noted are these: WM 266-4, 48 h. In short, it runs like this: as §1
Series [4] in a line: Antiproliferative activity against human WM1361 cells after 48 hrs by MTT assay. The conditions noted are these: WM1361, 48 h. Type of series: functional. The procedure, abridged: as §1
In the next series the test system is HT-29. Put plainly: Antiproliferative activity against human HT-29 cells after 48 hrs by MTT assay. The conditions noted are these: HT-29, 48 h. Type of series: functional. In short, it runs like this: as §1
The next series relates to HCT-116. Put plainly: Antiproliferative activity against human HCT116 cells after 48 hrs by MTT assay. Type of series: functional. The conditions noted are these: HCT-116, 48 h. In short, it runs like this: as §1
In series [5] the target is RAF proto-oncogene serine/threonine-protein kinase (Homo sapiens, UniProt P04049, Y340D/Y341D). Put plainly: Inhibition of recombinant human GST-tagged c-RAF (306 to 648 residues) Y340D/Y341D mutant expressed in baculovirus expression system using recombinant human full length N-terminal His-tagged MEK1 as substrate preincubated for 1 hr followed by substrate addition measured after 25 mins.
Chain of RAF proto-oncogene serine/threonine-protein kinase (P04049 whole entry Y340D/Y341D, the tested form may be a part): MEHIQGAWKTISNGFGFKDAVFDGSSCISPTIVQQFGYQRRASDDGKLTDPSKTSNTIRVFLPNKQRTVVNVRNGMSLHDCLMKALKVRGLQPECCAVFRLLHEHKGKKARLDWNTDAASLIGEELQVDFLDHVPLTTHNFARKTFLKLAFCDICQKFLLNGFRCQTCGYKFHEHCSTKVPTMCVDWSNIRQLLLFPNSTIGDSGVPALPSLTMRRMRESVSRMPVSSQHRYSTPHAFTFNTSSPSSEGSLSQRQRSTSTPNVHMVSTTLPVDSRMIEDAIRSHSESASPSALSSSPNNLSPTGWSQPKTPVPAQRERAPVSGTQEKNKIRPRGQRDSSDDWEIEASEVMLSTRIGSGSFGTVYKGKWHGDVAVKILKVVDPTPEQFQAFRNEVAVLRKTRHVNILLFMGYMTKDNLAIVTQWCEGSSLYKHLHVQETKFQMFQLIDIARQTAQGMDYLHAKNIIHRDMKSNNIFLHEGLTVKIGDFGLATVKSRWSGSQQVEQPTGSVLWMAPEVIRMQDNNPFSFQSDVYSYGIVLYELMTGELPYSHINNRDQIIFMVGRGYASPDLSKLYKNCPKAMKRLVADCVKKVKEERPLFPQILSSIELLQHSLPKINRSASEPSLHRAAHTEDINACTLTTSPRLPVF

Series [6] in a line: Cytotoxicity against HEK293T cells assessed as decrease in cell viability after 48 hrs by MTT assay. Type of series: cell-based, HEK-293T. The conditions noted are these: human. The procedure, abridged:
as §1

A short description of series [7]: Cytotoxicity against human LO2 cells assessed as decrease in cell viability after 48 hrs by MTT assay. The format is cell-based, L02. In short, it runs like this:
as §1

In series [8] the target is Dual specificity mitogen-activated protein kinase kinase; MEK1/2 (Homo sapiens, UniProt P36507+Q02750). The series can be described thus: Inhibition of MEK1/2 (unknown origin). The format is protein assay.
Series [9] addresses Mitogen-activated protein kinase 8 (Homo sapiens, UniProt P45983). The series can be described thus: Inhibition of N-terminal flag-tagged JNK1 (unknown origin) expressed in baculovirus expression system after 60 mins in presence of [gamma-32P]ATP by topcount scintillation method. In short, it runs like this:
(§2)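 Baculovirus-expressed N-terminal FLAG-tagged kinases in 25 mM HEPES pH 7.5, 10 mM Mg acetate, 1 mM DTT, 0.5 µM ATP plus [γ-³²P]ATP, 50 µL. p38α: 100 ng enzyme, MBP substrate. JNK1: 10 ng enzyme, 1 µg c-Jun. Compound and enzyme preincubated 5 min, ATP started the reaction, 60 min at 30 °C. Stopped with 10% TCA, filtered, washed with 3% phosphoric acid, counted by TopCount.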

Series [10] deals with Mitogen-activated protein kinase 14 (Homo sapiens, UniProt Q16539). The series can be described thus: Inhibition of N-terminal flag-tagged p38alpha (unknown origin) expressed in baculovirus expression system using MBP as substrate preincubated for 5 mins followed by substrate addition measured after 60 mins in presence of [gamma-32P]ATP by topcount scintillation method. The procedure, abridged:
as §2

Series [11] concerns Serine/threonine-protein kinase B-raf (Homo sapiens), P15056 [V600E]. Put plainly: Inhibition of BRAF V600E mutant in human A375 cells assessed as decrease in MEK1/2 phosphorylation up to 0.3 uM after 30 mins by Western blot analysis. The format is cell-based.
Chain of Serine/threonine-protein kinase B-raf (Homo sapiens), P15056 [V600E] (P15056 whole entry V600E): as the sequence (P15056 whole entry) above, with V600E counted along it
For series [12], the system named is A-375. The series can be described thus: Antitumor activity against human A375 cells xenografted in nude mouse assessed as tumor weight at 5 mg/kg, ip administered every second day for 14 days and measured on day 15. The format is functional. The procedure, abridged:
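A375 cells, 3 × 10⁶ in 0.1 mL cold PBS, injected subcutaneously into right flank of nude mice. Treatment began when tumors reached ~100 mm³; mice randomized, 5 per group. Compound suspended in olive oil, given intraperitoneally every second day for 14 days. Body weight recorded every two days; tumors excised and weighed on day 15.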
(In general: In xenograft studies the graft and the host belong to different species.)

The test system of a further series is Mus musculus. The series can be described thus: Toxicity in nude mouse xenografted with human A375 cells assessed as body weight loss at 5 mg/kg, ip administered every second day for 14 days and measured every 2 days. The format is organism-based. The conditions noted are these: in vivo. The procedure, abridged:
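Nude mice bearing subcutaneous right-flank A375 xenografts (3×10⁶ cells in cold PBS) were randomized into groups of 5 at about 100 mm³. Compounds were suspended in olive oil and given intraperitoneally every second day for 14 days. Body weight was recorded every two days.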

Chain of Serine/threonine-protein kinase B-raf (Mus musculus, UniProt P28028, V600E) (P28028 whole entry, looked up, stated change not applied): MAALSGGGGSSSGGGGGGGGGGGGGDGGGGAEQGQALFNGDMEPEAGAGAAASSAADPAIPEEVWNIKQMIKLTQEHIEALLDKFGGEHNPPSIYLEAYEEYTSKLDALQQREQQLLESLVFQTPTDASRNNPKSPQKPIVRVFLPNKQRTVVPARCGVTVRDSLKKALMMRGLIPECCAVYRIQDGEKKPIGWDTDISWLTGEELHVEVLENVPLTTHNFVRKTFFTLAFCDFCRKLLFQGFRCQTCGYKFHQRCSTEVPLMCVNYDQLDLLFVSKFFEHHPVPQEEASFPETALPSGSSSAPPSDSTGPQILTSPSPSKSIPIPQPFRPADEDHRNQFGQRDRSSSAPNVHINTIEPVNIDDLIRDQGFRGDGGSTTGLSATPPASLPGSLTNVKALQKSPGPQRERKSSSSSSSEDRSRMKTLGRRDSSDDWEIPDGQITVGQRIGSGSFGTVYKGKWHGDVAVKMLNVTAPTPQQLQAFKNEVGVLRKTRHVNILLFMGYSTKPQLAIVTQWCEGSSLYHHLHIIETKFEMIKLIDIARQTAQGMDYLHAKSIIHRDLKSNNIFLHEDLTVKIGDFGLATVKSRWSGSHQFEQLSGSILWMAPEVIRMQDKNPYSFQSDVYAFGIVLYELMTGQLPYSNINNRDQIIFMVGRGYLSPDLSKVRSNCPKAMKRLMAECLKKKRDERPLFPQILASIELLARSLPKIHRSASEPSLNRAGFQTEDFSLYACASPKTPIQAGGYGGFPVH
Chain of Mitogen-activated protein kinase 14 (Q16539 whole entry): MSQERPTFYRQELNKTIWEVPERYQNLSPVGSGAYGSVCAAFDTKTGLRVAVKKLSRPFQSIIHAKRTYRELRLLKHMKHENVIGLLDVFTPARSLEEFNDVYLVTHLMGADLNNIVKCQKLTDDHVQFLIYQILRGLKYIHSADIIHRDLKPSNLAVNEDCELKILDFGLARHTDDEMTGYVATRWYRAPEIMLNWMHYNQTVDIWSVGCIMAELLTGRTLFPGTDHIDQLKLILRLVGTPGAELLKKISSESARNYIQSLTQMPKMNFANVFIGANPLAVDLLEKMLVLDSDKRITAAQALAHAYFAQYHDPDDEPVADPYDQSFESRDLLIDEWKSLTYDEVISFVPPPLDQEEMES
Chain of Mitogen-activated protein kinase 8 (P45983 whole entry): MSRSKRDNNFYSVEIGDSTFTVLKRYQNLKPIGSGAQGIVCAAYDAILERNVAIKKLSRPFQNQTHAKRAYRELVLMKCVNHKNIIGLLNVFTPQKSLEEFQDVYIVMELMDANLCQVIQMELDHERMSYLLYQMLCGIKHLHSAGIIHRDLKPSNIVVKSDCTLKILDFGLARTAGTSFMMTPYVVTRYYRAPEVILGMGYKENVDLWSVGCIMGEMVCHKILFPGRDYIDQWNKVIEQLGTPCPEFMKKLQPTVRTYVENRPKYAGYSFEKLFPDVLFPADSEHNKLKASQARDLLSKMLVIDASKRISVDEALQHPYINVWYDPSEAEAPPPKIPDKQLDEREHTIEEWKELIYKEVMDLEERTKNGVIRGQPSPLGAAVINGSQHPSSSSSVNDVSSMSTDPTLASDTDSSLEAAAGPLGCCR

Usually IC50 stands for the midpoint of a concentration-inhibition curve. In general, GI50 refers to the concentration giving 50% growth inhibition. With `Cc1ccc(C2=NN(C(=S)Nc3ccccc3)C(c3ccc4c(c3)OCCO4)C2)cc1` (stereo not given), the IC50 in [1] is 4.28 µM; in series [2] it was over 200 µM. Moreover, the 50% growth inhibitory concentration (GI50) is 6.32 µM in the series on A-375 [3]; 10.3 µM in the series with WM 266-4; over 200 µM in series [4]; 19.5 µM in the series on HT-29; over 200 µM in the series on HCT-116.
In the case of `S=C(Nc1ccccc1)N1N=C(c2ccc(Br)cc2)CC1c1ccc2c(c1)OCCO2` (stereo not given), the concentration for half-maximal inhibition (IC50) is 0.05 µM in series [1]; 18.7 µM in [2]; 17.6 µM in series [5]; 188 µM in [8]; 93.6 µM in [9]; over 200 µM in series [10]. Besides, the GI50 came to 0.47 µM in the series on A-375 [3]; 0.87 µM in the series with WM 266-4; 37.5 µM in [4]; 2.58 µM in the series on HT-29; 32.1 µM in the series with HCT-116. Besides, the figures for the GI50 at 48 h in series [6] and in [7] were 152 µM and 188 µM, respectively.
Consider `S=C(Nc1ccccc1)N1N=C(c2cccs2)CC1c1ccc2c(c1)OCCO2` (stereo not given), for which the figures for the IC50 in series [1] and in [2] were 78.3 µM and 5.21 µM, respectively. The GI50 came out at 121 µM in the series on A-375 [3]; 154 µM in the series on WM 266-4; 7.96 µM in series [4]; 188 µM in the series on HT-29; 8.19 µM in the series with HCT-116.
Take `FC(F)(F)c1ccc(C2=NN(C(=S)Nc3ccccc3)C(c3ccc4c(c3)OCCO4)C2)cc1` (stereo not given): the IC50 was determined as 29.5 µM in series [1] and 35.6 µM in [2]. Moreover, the GI50 was 43.5 µM in the series with A-375 [3]; 52.4 µM in the series on WM 266-4; 123 µM in [4]; 97.5 µM with HT-29; 112 µM in the series on HCT-116.
As for `S=C(Nc1ccccc1)N1N=C(c2ccc(Cl)cc2)CC1c1ccc2c(c1)OCCO2` (stereo not given), the IC50 in series [1] was 135 µM; in series [2], over 200 µM. Further, the GI50 is 195 µM with A-375 [3]; over 200 µM with WM 266-4; over 200 µM in [4]; 187 µM in the series on HT-29; over 200 µM in the series on HCT-116.
`S=C(Nc1ccccc1)N1N=C(c2ccc(OCc3ccccc3)cc2)CC1c1ccc2c(c1)OCCO2` (stereo not given): the IC50 in series [1] is 0.01 µM; in series [2], 5.23 µM; in series [5], 3.15 µM; in [8], 176 µM; in series [9], 88.9 µM; in series [10], over 200 µM. Further, the GI50 came out at 0.35 µM in the series with A-375 [3]; 0.42 µM in the series on WM 266-4; 8.23 µM in series [4]; 0.86 µM in the series on HT-29; 8.53 µM in the series with HCT-116. For the same molecule, the GI50 at 48 h in series [6] is 175 µM; in [7], over 200 µM. Moreover, in series [11], the inhibition entry was “Active”.
Turning to `S=C(Nc1ccccc1)N1N=C(c2ccc(Cl)c(Cl)c2)CC1c1ccc2c(c1)OCCO2` (stereo not given), the IC50 in series [1] was determined as 30.6 µM; in series [2], 39.3 µM. Also, the GI50 in the series with A-375 [3] is 41.9 µM; in the series with WM 266-4, 58.7 µM; in [4], 122 µM; in the series with HT-29, 95.3 µM; in the series with HCT-116, 125 µM.
In the case of `S=C(Nc1ccccc1)N1N=C(c2ccccc2Br)CC1c1ccc2c(c1)OCCO2` (stereo not given), the values for the IC50 in series [1] and in series [2] were over 200 µM and 124 µM, respectively. Moreover, the GI50 with A-375 [3] is over 200 µM; in the series with WM 266-4, over 200 µM; in series [4], over 200 µM; with HT-29, over 200 µM; in the series with HCT-116, 195 µM.
Regarding `Fc1ccc(C2=NN(C(=S)Nc3ccccc3)C(c3ccc4c(c3)OCCO4)C2)cc1` (stereo not given), the concentration for half-maximal inhibition (IC50) in series [1] was found to be 11.1 µM; in [2], 23.1 µM. Further, the GI50 in the series on A-375 [3] was 15.7 µM; with WM 266-4, 22.5 µM; in [4], 65.3 µM; with HT-29 it was 37.6 µM; with HCT-116, 61.2 µM.
As for `CSc1ccc(C2=NN(C(=S)Nc3ccccc3)C(c3ccc4c(c3)OCCO4)C2)cc1` (stereo not given), the IC50 is 84.3 µM in series [1] and 156 µM in series [2]. The GI50 in the series on A-375 [3] is 159 µM; in the series with WM 266-4, 197 µM; in series [4], 187 µM; in the series with HT-29, over 200 µM; in the series on HCT-116, 193 µM.
For `S=C(Nc1ccccc1)N1N=C(c2cccc(Cl)c2)CC1c1ccc2c(c1)OCCO2` (stereo not given), the IC50 in series [1] is over 200 µM; in series [2], 95.9 µM. Moreover, the concentration for 50% growth inhibition (GI50) in the series on A-375 [3] was over 200 µM; in the series with WM 266-4, over 200 µM; in [4], 153 µM; with HT-29 it was over 200 µM; in the series on HCT-116, 138 µM.
In the case of `Cc1ccc(C2=NN(C(=S)Nc3ccccc3)C(c3ccc4c(c3)OCCO4)C2)cc1C` (stereo not given), the IC50 in series [1] was determined as 38.9 µM; in series [2], 48.9 µM. For the same molecule, the GI50 in the series on A-375 [3] was 61.3 µM; in the series on WM 266-4 it was 70.5 µM; in series [4], 148 µM; with HT-29 it was 133 µM; in the series on HCT-116, 144 µM.
In the case of `S=C(Nc1ccccc1)N1N=C(c2ccccc2)CC1c1ccc2c(c1)OCCO2` (stereo not given), the results for the IC50 in series [1] and in [2] were 0.82 µM and 21.3 µM, respectively. Also, the GI50 in the series with A-375 [3] worked out at 1.85 µM; in the series on WM 266-4 it was 3.18 µM; in series [4] it was 58.5 µM; with HT-29, 6.63 µM; in the series on HCT-116, 57.6 µM.
Regarding `CCCS(=O)(=O)Nc1ccc(F)c(C(=O)c2c[nH]c3ncc(-c4ccc(Cl)cc4)cc23)c1F` [VEMURAFENIB], the GI50 in the series on A-375 [3] came out at 0.95 µM; in the series on WM 266-4, 0.21 µM; in series [4], 20.8 µM; in the series on HT-29 it was 1.88 µM; with HCT-116 it was 25.2 µM. Moreover, the results for the Activity with A-375 [12] and in the series with Mus musculus were 0.41 g and “Non-Toxic”, respectively.
Take `O=[N+]([O-])c1ccc(C2=NN(C(=S)Nc3ccccc3)C(c3ccc4c(c3)OCCO4)C2)cc1` (stereo not given): the IC50 in series [1] was 57.2 µM; in series [2], over 200 µM. Also, the GI50 in the series with A-375 [3] was 78.1 µM; in the series on WM 266-4 it was 105 µM; in [4], over 200 µM; in the series with HT-29 it was 153 µM; with HCT-116 it was over 200 µM.
As to `COc1ccccc1C1=NN(C(=S)Nc2ccccc2)C(c2ccc3c(c2)OCCO3)C1` (stereo not given), the IC50 was 12.1 µM in [1] and over 200 µM in series [2]. Also, the GI50 in the series with A-375 [3] was 20.3 µM; in the series with WM 266-4 it was 25.8 µM; in [4] it was over 200 µM; in the series on HT-29, 30.5 µM; in the series with HCT-116, over 200 µM.
